Drawing on ChEMBL document CHEMBL3763087, “Picrajavanicins A-G, Quassinoids from Picrasma javanica Collected in Myanmar” (J Nat Prod, 2015), this text covers IC50 for eleven molecules.

The structures appear in SMILES notation.

Holding throughout (format): functional, cell-based
The test system of one experiment is MDA-MB-231. Kind of experiment: Antiproliferative activity against human MDA-MB-231 cells after 72 hrs by WST-8 assay. As to conditions: MDA-MB-231, 72 h. In outline:
(§1)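 The procedure follows an earlier report. Human A549 lung adenocarcinoma and HeLa cervix adenocarcinoma lines came from RCB; PANC-1 pancreatic epithelioid carcinoma, PSN-1 pancreatic adenocarcinoma and MDA-MB-231 breast adenocarcinoma came from ATCC. All were maintained in-house and grown in 96-well plates. Cell absorbance was read on a microplate reader and IC50 derived. 5-Fluorouracil served as positive control.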
In general terms: Tetrazolium assays rely on reduction of a dye to a coloured formazan, in cell work by metabolically active cells.

Experiment [1] in a line: Antiproliferative activity against human PANC1 cells after 72 hrs by WST-8 assay. As to conditions: PANC-1, 72 h. The essentials: as §1
The next experiment relates to PSN1. Kind of experiment: Antiproliferative activity against human PSN1 cells after 72 hrs by WST-8 assay. To be noted: PSN1, 72 h. In outline:
as §1

The test system of the next experiment is HeLa. Kind of experiment: Antiproliferative activity against human HeLa cells after 72 hrs by WST-8 assay. The essentials:
as §1

The test system of a further experiment is A549. Kind of experiment: Antiproliferative activity against human A549 cells after 72 hrs by WST-8 assay. To be noted: A549, 72 h. The essentials: as §1

With `COC1=C(C)[C@]2(O)CC(=O)O[C@@H]3C[C@H]4CC[C@H](O)C(=O)[C@]4(C)[C@@H](C1=O)[C@@]32C`, the 50% inhibitory concentration (IC50) (with MDA-MB-231; in experiment [1]; with PSN1; with HeLa; in the experiment on A549) was more than 10 µM each time.
As to `COC1=CC[C@@H]2C[C@H]3OC(=O)C[C@H]4C(C=O)=C(OC)C(=O)[C@H]([C@@]2(C)C1=O)[C@@]34C`, the IC50 (in the experiment on MDA-MB-231; in experiment [1]; with PSN1; with HeLa; in the experiment with A549) was more than 10 µM in each case.
In the case of `COC1=CC[C@@H]2C[C@H]3OC(=O)C=C4C(C)=C(OC)C(=O)[C@H]([C@@]2(C)C1=O)[C@]43C`, the IC50 (with MDA-MB-231; in experiment [1]; in the experiment with PSN1; in the experiment with HeLa; with A549) was more than 10 µM in each case.
Consider `COC1=C(C)[C@@H]2CC(=O)O[C@@H]3C[C@H]4CC[C@H](O)C(=O)[C@]4(C)[C@@H](C1=O)[C@@]32C`, for which the half-maximal inhibitory concentration (IC50) (in the experiment with MDA-MB-231; in experiment [1]; in the experiment with PSN1; in the experiment on HeLa; with A549) was more than 10 µM each time.
Consider `COC1=CC[C@@H]2C[C@H]3OC(O)C[C@H]4C(C)=C(OC)C(=O)[C@H]([C@@]2(C)C1=O)[C@@]34C` (stereo not given in full), for which the IC50 (in the experiment on MDA-MB-231; in experiment [1]; with PSN1; in the experiment with HeLa; with A549) was more than 10 µM each time.
On to `COC1=CC[C@@H]2C[C@H]3OC(=O)C=C4C(CO)=C(OC)C(=O)[C@H]([C@@]2(C)C1=O)[C@]43C`, for which the IC50 (with MDA-MB-231; in experiment [1]; with PSN1; in the experiment with HeLa; in the experiment with A549) was more than 10 µM throughout.
On to `COC1=C(OC)C(=O)[C@@]2(C)[C@H](C1)C[C@H]1OC(=O)C[C@@]3(O)C(C)=C(OC)C(=O)[C@H]2[C@@]13C`, for which the IC50 (in the experiment with MDA-MB-231; in experiment [1]; in the experiment on PSN1; in the experiment on HeLa; with A549) was more than 10 µM in each case.
With `COC1=CC[C@@H]2C[C@H]3OC(=O)C[C@H]4C(C)=C(OC)C(=O)[C@H]([C@@]2(C)C1=O)[C@@]34C`, the half-maximal inhibitory concentration (IC50) (in the experiment on MDA-MB-231; in experiment [1]; with PSN1; with HeLa; in the experiment with A549) was more than 10 µM in each case.
For the molecule `COC1=C(OC)C(=O)[C@@]2(C)[C@H](C1)C[C@H]1OC(=O)C[C@H]3C(C)=C(OC)C(=O)[C@H]2[C@@]13C`, the concentration for half-maximal inhibition (IC50) (in the experiment with MDA-MB-231; in experiment [1]; with PSN1; with HeLa; in the experiment with A549) was more than 10 µM in each case.
For `COC1=C(C)[C@@H]2CC(=O)O[C@@H]3C[C@H]4CC[C@H](OC)C(=O)[C@]4(C)[C@@H](C1=O)[C@@]32C`, the IC50 (with MDA-MB-231; in experiment [1]; in the experiment on PSN1; in the experiment with HeLa; in the experiment with A549) was more than 10 µM each time.
Turning to `O=c1[nH]cc(F)c(=O)[nH]1` [FLUOROURACIL], the IC50 – broadly, the point on the concentration scale where inhibition reaches its midpoint – with MDA-MB-231 was 1.1 µM; in experiment [1] it was 0.4 µM; in the experiment on PSN1, 8.7 µM; with HeLa it was 6.4 µM; with A549 it was 9 µM.
